Laboratory results reported in ChEMBL document CHEMBL1126560, “Endothelin-1 analogues substituted at both position 18 and 19: highly potent endothelin antagonists with no selectivity for either receptor subtype ETA or ETB” (J Med Chem, 1993).

Assays:
[1] = molecular target: Endothelin receptor, ET-A/ET-B (Homo sapiens) (UniProt P24530+P25101); test: (§1) Antagonism of sarafotoxin S6c-induced vasoconstriction in rabbit pulmonary artery at both ETA and ETB receptors; format: functional; conditions: Oryctolagus cuniculus; target entry is the homologue from another species
Method in brief: (§2)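 Rabbit pulmonary artery, endothelium-denuded 5-mm rings in Krebs-Henseleit, 95% O2-5% CO2, 37 °C, isometric tension. Compound added 15 min before cumulative sarafotoxin S6c. Tension normalized to 60 mM KCl response. Antagonism given as pA2 (van Rossum) or pD2' value; n in parentheses.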

[2] = molecular target: T1, Endothelin-1 receptor (Sus scrofa) (UniProt Q29010); test: Tested for the ETA receptor agonist activity by measuring maximum vasoconstriction in porcine coronary artery; format: functional, tissue-based
T1 sequence (whole entry): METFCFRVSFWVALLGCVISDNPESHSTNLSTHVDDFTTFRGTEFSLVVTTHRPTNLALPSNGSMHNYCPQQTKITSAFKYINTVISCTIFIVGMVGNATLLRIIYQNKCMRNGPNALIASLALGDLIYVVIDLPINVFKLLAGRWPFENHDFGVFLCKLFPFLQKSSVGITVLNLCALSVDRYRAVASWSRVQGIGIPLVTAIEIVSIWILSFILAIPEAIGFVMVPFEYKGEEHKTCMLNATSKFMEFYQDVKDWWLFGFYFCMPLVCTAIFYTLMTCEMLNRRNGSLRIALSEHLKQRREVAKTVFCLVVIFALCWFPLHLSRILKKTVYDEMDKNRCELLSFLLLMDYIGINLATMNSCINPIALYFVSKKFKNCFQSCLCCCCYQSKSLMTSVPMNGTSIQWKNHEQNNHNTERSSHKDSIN
Method in brief: (§3)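 Porcine right coronary artery, endothelium-denuded helical strips in Krebs-Henseleit, 37 °C, isometric tension. Compound applied cumulatively, up to 1 μM. Maximal contraction expressed as % of 60 mM KCl-induced tension; n in parentheses.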

[3] = molecular target: T2, Endothelin receptor type B (Bos taurus, UniProt P28088); test: Tested for the competitive binding versus [125I]- ET-1 determined in bovine cerebrum membrane for Endothelin B receptor; format: cell membranes
T2 sequence (P28088 whole entry): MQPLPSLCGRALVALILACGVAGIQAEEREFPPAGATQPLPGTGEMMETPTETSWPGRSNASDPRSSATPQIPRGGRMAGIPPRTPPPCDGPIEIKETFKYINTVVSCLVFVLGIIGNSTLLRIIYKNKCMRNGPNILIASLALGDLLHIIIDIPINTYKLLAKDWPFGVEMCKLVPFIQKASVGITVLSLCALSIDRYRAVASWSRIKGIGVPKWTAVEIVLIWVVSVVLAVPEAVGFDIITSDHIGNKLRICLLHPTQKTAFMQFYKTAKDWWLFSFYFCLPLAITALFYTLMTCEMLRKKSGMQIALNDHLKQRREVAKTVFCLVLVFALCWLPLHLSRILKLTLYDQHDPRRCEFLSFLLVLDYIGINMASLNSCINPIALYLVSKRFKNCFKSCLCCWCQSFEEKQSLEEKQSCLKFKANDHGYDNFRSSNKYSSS
Method in brief: (§4)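 Membranes (porcine cardiac ventricle at 12 μg/mL for ETA; bovine cerebrum at 150 μg/mL for ETB) in pH 7.2 Tris/EGTA/Mg acetate/0.1% BSA buffer with protease inhibitors. Incubated with 100 pM [125I]ET-1 and varied compound for 1 h at 25 °C, then filtered and counted by gamma counter. IC50 given as mean ± SEM of ≥3 determinations.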

Endothelin-1 receptor [4] = molecular target: T3, Endothelin-1 receptor (Sus scrofa, UniProt Q29010); test: Tested for the competitive binding versus [125I]- ET-1 determined in porcine cardiac ventricular membrane for Endothelin A receptor; method in brief: as §4
T3 sequence (Q29010 whole entry): T1 sequence (whole entry)

Endothelin-1 receptor [5] = molecular target: T3, Endothelin-1 receptor; test: ETA receptor antagonist activity was measured by inhibition of ET-1 induced vasoconstriction in isolated porcine coronary artery; format: functional, tissue-based; conditions: read-out: pA2 (converted)
Method in brief: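 Porcine right coronary artery, endothelium-denuded 2 × 5-mm helical strips in Krebs-Henseleit, 95% O2-5% CO2, 37 °C, isometric tension. Compound added 15 min before cumulative ET-1. Tension normalized to 60 mM KCl. pA2 by van Rossum's method; n in parentheses.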

[6] = molecular target: T4, Endothelin receptor, ET-A/ET-B (Homo sapiens, UniProt P24530+P25101); test: as §1; format: functional, Oryctolagus cuniculus; conditions: target entry is the homologue from another species; method in brief: as §2
T4 sequence (P24530 whole entry): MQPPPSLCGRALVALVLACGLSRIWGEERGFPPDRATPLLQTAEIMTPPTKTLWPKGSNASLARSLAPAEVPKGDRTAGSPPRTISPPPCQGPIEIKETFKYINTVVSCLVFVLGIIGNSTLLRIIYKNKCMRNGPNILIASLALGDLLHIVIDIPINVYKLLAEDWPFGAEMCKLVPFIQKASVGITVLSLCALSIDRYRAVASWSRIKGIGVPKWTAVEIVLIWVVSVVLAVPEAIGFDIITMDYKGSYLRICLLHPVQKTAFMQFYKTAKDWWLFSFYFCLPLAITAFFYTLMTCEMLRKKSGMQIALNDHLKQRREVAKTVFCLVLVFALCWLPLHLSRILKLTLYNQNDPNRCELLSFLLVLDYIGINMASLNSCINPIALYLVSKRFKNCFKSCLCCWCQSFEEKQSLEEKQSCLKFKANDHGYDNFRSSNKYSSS
T4 sequence (P25101 whole entry): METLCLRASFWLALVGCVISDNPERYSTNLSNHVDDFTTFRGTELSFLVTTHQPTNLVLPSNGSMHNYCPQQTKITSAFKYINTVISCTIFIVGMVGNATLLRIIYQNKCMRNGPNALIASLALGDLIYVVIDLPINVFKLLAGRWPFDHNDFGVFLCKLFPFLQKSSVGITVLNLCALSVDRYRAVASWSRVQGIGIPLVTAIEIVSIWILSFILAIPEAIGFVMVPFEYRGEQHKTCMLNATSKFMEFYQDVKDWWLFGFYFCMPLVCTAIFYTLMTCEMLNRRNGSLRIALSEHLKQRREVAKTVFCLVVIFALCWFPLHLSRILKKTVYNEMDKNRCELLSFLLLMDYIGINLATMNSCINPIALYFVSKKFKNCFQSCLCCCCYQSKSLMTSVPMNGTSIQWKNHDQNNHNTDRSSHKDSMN

[7] = molecular target: T1, Endothelin-1 receptor (Sus scrofa); test: Endothelin A receptor agonist activity as maximum vasoconstriction in porcine coronary artery; format: functional, tissue-based; method in brief: as §3

Structure (SMILES) | pD2 [1] | Max vasoconstriction [2] | IC50 [3] | IC50 (Endothelin-1 receptor [4]) | Kb (Endothelin-1 receptor [5]) | pA2 [6] | Max vasoconstriction [7]
CC[C@H](C)[C@H](NC(=O)[C@H](CC(C)C)NC(=O)[C@@H](NC(=O)[C@H](CC(C)C)NC(=O)[C@H](Cc1c[nH]cn1)NC(=O)[C@@H]1CSSC[C@@H](N)C(=O)N[C@@H](CO)C(=O)N[C@@H]2CSSC[C@@H](NC(=O)[C@H](CCC(=O)O)NC(=O)[C@@H](CCCCN)NC(=O)[C@H](CC(=O)O)NC(=O)[C@@H](CCSC)NC(=O)[C@H](CC(C)C)NC(=O)[C@@H](CO)NC(=O)[C@H](CO)NC2=O)C(=O)N[C@@H](C(C)C)C(=O)N[C@H](Cc2ccc(O)cc2)C(=O)N[C@@H](Cc2ccccc2)C(=O)N1)[C@H](C)O)C(=O)N[C@@H](Cc1c[nH]c2ccccc12)C(=O)O | 8.7 | 4 | – | – | – | – | –
CC[C@H](C)[C@H](NC(=O)[C@H](CC(C)(C)C)NC(=O)[C@@H](NC(=O)[C@H](CC(C)C)NC(=O)[C@H](Cc1c[nH]cn1)NC(=O)[C@@H]1CSSC[C@H](N)C(=O)N[C@@H](CO)C(=O)N[C@H]2CSSC[C@H](NC(=O)[C@H](CCC(=O)O)NC(=O)[C@H](CCCCN)NC(=O)[C@H](CC(=O)O)NC(=O)[C@H](CCSC)NC(=O)[C@H](CC(C)C)NC(=O)[C@H](CO)NC(=O)[C@H](CO)NC2=O)C(=O)N[C@@H](C(C)C)C(=O)N[C@@H](Cc2ccc(O)cc2)C(=O)N[C@@H](Cc2ccccc2)C(=O)N1)[C@@H](C)O)C(=O)N[C@@H](Cc1c[nH]c2ccccc12)C(=O)O | – | – | 0.25 nM | 0.7 nM | 39.8 nM | 8.4 | –
CC[C@H](C)[C@H](NC(=O)[C@H](CC(C)C)NC(=O)[C@H](CC(C)C)NC(=O)[C@H](Cc1cnc[nH]1)NC(=O)[C@@H]1CSSC[C@H](N)C(=O)N[C@@H](CO)C(=O)N[C@H]2CSSC[C@H](NC(=O)[C@H](CCC(=O)O)NC(=O)[C@H](CCCCN)NC(=O)[C@H](CC(=O)O)NC(=O)[C@H](CCSC)NC(=O)[C@H](CC(C)C)NC(=O)[C@H](CO)NC(=O)[C@H](CO)NC2=O)C(=O)N[C@@H](C(C)C)C(=O)N[C@@H](Cc2ccc(O)cc2)C(=O)N[C@@H](Cc2ccccc2)C(=O)N1)C(=O)N[C@H](C(=O)N[C@@H](Cc1c[nH]c2ccccc12)C(=O)O)[C@@H](C)CC | – | – | 0.45 nM | 8.6 nM | 5010 nM | – | –
CC[C@H](C)[C@H](NC(=O)[C@H](CC1CCCCC1)NC(=O)[C@@H](NC(=O)[C@H](CC(C)C)NC(=O)[C@H](Cc1c[nH]cn1)NC(=O)[C@@H]1CSSC[C@H](N)C(=O)N[C@@H](CO)C(=O)N[C@H]2CSSC[C@H](NC(=O)[C@H](CCC(=O)O)NC(=O)[C@H](CCCCN)NC(=O)[C@H](CC(=O)O)NC(=O)[C@H](CCSC)NC(=O)[C@H](CC(C)C)NC(=O)[C@H](CO)NC(=O)[C@H](CO)NC2=O)C(=O)N[C@@H](C(C)C)C(=O)N[C@@H](Cc2ccc(O)cc2)C(=O)N[C@@H](Cc2ccccc2)C(=O)N1)[C@@H](C)O)C(=O)N[C@@H](Cc1c[nH]c2ccccc12)C(=O)O | – | – | 0.42 nM | 0.61 nM | 20 nM | – | –
CC[C@H](C)[C@H](NC(=O)[C@H](CC(C)C)NC(=O)[C@@H](NC(=O)[C@H](CC(C)C)NC(=O)[C@H](Cc1c[nH]cn1)NC(=O)[C@@H]1CSSC[C@H](N)C(=O)N[C@@H](CO)C(=O)N[C@H]2CSSC[C@H](NC(=O)[C@H](CCC(=O)O)NC(=O)[C@H](CCCCN)NC(=O)[C@H](CC(=O)O)NC(=O)[C@H](CCSC)NC(=O)[C@H](CC(C)C)NC(=O)[C@H](CO)NC(=O)[C@H](CO)NC2=O)C(=O)N[C@@H](C(C)C)C(=O)N[C@@H](Cc2ccc(O)cc2)C(=O)N[C@@H](Cc2ccccc2)C(=O)N1)[C@@H](C)O)C(=O)N[C@@H](Cc1c[nH]c2ccccc12)C(=O)O | – | – | 0.17 nM | 0.42 nM | 20 nM | – | –
CC[C@H](C)[C@H](NC(=O)[C@H](CC1CCCCC1)NC(=O)[C@@H](NC(=O)[C@H](CC(C)C)NC(=O)[C@H](Cc1c[nH]cn1)NC(=O)[C@@H]1CSSC[C@@H](N)C(=O)N[C@@H](CO)C(=O)N[C@@H]2CSSC[C@H](NC(=O)[C@H](CCC(=O)O)NC(=O)[C@@H](CCCCN)NC(=O)[C@@H](CC(=O)O)NC(=O)[C@@H](CCSC)NC(=O)[C@H](CC(C)C)NC(=O)[C@@H](CO)NC(=O)[C@H](CO)NC2=O)C(=O)N[C@@H](C(C)C)C(=O)N[C@H](Cc2ccc(O)cc2)C(=O)N[C@@H](Cc2ccccc2)C(=O)N1)[C@@H](C)O)C(=O)N[C@@H](Cc1c[nH]c2ccccc12)C(=O)O | 7.8 | – | – | – | – | – | 2
